Laboratory results taken from PubChem BioAssay.
Calls of active or inactive are those of the source.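 The calls were made as follows, unless noted: active = fluorescence slope higher than the sample average by over 3 SD (cut at about -0.22 in these data, passing the limit was not always enough); inactive = the rest.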

Legend:
[1] = inhibitors of TNFa-induced NFkB p65 translocation, primary screen, imaging, HUVEC, MLSMR starter and 10KST1 sets (AID 438;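 active = inhibition above 20% together with a positive visual image hit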;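 also: compound added about 3h40 before a 20 min TNFalpha stimulation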;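 as to inhibition: signal is the nuclear over cytoplasmic p65 intensity ratio per well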); conditions: HUVEC TNFa-induced p65 nuclear translocation; cell count: measured here: nuclei count (cytotoxicity indicator), at 2.08 µM; inhibition: at 2 µM, stronger effect = higher value, 0% TNFa-plus-vehicle, 100% no-TNFa wells
[2] = reduction of polyQ htt aggregates in cells – imaging, exon1htt(103Q)mCFP cells, high-content imaging, primary screen (AID 483;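 active = visual image review flags a hit and inhibition of aggregation exceeds 20%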;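 also: compound exposure lasted 3 days before fixation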;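 as to nuclei count: percent of the per-plate median nuclei count of sample wells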); conditions: exon1htt(103Q)mCFP cell line, aggregate imaging, at 2 µM; inhibition of aggregation: stronger effect = higher value; nuclei count: measured here: cell count, toxicity
[3] = endothelial E-selectin expression blockers – imaging, HUVEC, immunofluorescence, MLSMR starter and 10KST1 sets, primary screen (AID 487;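 active = visually confirmed hit in the image check and inhibition above 20%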;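 as to inhibition: signal is fraction of cell area covered by stained E-selectin grains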;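 as to nuclei count: 100% = median nuclei count of all wells on the same plate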); conditions: HUVEC TNFalpha-induced E-selectin immunofluorescence imaging, at 2 µM; inhibition: stronger effect = higher value; nuclei count: measured here: cell number, toxicity
[4] = target: Voltage-gated potassium channel subunit beta-2 (Rattus norvegicus) (UniProt P62483); assay: inhibitors of rat Kvbeta2 reductase activity – biochemical, NADPH fluorescence, primary screen (AID 622); conditions: recombinant KvBeta, 4-cyanobenzaldehyde reduction, at 10 µM, stronger effect = higher value;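 also: slope of raw intensity against log time taken from 70 to 1610 s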
[5] = target: Voltage-gated potassium channel subunit beta-2 (Rattus norvegicus) (UniProt P62483); assay: enhancers of rat Kvbeta2 NADPH turnover – biochemical, NADPH fluorescence, primary screen (AID 623;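 active = NADPH fluorescence slope more negative than the mean of all samples by about 3 SD, 99.7% confidence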;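 also: fluorescence intensity change per second fitted from 20 to 320 s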); conditions: Recombinant KvBeta, NADPH fluorescence decrease slope, 10 min; at 10 µM; stronger effect = lower value
[6] = target: Muscarinic acetylcholine receptor M4 (Homo sapiens) (UniProt P08173); assay: M4-linked GIRK flux change, two-sided – cell-based, HEK293 M4/GIRK, thallium flux, BTC-AM, M4 allosteric agonist project, primary screen (AID 625;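 active = fluorescence slope after compound addition differing from the mean of all tested samples at 99.7% confidence, mostly higher but some lower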;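 also: thallium influx through GIRK channels coupled to M4 in HEK293 cells with BTC-AM dye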); conditions: at 10 µM, actives lie on both sides
Summary of the method: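 Material: HEK293 cells with M4 receptor and GIRK channels; Times: cells overnight at 37 °C, BTC-AM loading 1 h, reads 2 min total; Technique: kinetic BTC-AM fluorescence sampled at 1 Hz, 10 s pre-addition baseline; Read-out basis: slope over 15–24 s of trace normalized to starting intensity; Controls: carbachol positive, DMSO negative.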

[7] = blockers of RIG-like receptor reporter activation – cell-based, Sendai virus stimulus, luciferase, 10K MLSCN set, TLR/RLR signaling modifier project, primary screen (AID 602276;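 active = inhibition at or above 50% at 10 µM; inactive = inhibition below 50%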;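 also: firefly luciferase from ISG56 promoter only with Renilla not read in this screen; 0% = Sendai virus plus DMSO and 100% = medium plus DMSO without virus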); conditions: HEK293 RL24 IRF3 luciferase reporter, at 10 µM, stronger effect = higher value
[8] = TLR3 IRF3 reporter activation blockers – cell-based, poly I:C stimulus, luciferase, 10K MLSCN set, primary screen (AID 602277;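 active = inhibition of the reporter signal at or above 50%; inactive = inhibition below 50%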); conditions: HEK293-TLR3 RL24 IRF3 luciferase reporter, at 10 µM, stronger effect = higher value

Chain of Voltage-gated potassium channel subunit beta-2 (Rattus norvegicus) (P62483 whole entry, looked up): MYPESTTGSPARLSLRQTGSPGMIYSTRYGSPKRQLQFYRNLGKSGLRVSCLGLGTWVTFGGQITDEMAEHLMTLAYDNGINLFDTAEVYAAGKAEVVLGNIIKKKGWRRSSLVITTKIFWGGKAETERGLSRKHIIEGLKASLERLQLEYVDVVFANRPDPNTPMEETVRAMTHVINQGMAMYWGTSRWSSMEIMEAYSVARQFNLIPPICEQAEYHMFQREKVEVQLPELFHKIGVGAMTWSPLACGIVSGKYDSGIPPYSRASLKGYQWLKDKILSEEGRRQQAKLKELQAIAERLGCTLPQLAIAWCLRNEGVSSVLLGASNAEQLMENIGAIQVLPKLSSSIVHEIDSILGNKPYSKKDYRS
Chain of Muscarinic acetylcholine receptor M4 (Homo sapiens) (P08173 whole entry, looked up): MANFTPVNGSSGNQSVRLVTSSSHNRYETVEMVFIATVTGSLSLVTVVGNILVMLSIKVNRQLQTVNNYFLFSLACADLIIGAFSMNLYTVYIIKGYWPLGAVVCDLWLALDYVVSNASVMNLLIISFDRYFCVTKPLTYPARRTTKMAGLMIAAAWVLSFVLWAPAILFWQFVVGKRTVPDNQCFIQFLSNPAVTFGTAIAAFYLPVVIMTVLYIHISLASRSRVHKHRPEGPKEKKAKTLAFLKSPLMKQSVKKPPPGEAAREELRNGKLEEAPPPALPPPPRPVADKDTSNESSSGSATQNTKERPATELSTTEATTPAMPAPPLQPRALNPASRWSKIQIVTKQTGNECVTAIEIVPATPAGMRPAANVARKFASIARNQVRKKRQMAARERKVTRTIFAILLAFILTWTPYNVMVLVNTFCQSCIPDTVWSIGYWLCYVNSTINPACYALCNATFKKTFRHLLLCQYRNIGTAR

| SMILES | cell count [1] | inhibition [1] | inhibition of aggregation [2] | nuclei count [2] [%] | inhibition [3] | nuclei count [3] [%] | fluorescence slope [4] | NADPH fluorescence slope [5] | fluorescence slope [6] | inhibition [7] | inhibition [8] |
| --- | --- | --- | --- | --- | --- | --- | --- | --- | --- | --- | --- |
| CCn1c(Cc2ccccc2)nnc1SCC(=O)Nc1nc2ccccc2s1 | 741 | -0.5% (inactive) | -25.5% (inactive) | 115 | -24.9% (inactive) | 97.6 | -0.469 (inactive) | -4.8e-05 (inactive) | 0.00499 (inactive) | 18.4% (inactive) | 17.4% (inactive) |
| COc1oc(-c2ccccc2)nc1C(F)(F)F | 353 | 4.1% (inactive) | 0.7% (inactive) | 106 | -15.8% (inactive) | 116 | -0.473 (inactive) | -3.2e-05 (inactive) | 0.00537 (inactive) | 3.7% (inactive) | 12.2% (inactive) |
| COC(=O)C1CCN(C(=O)CSc2nnc(-c3ccncc3)o2)CC1 | 682 | -6.4% (inactive) | 22.4% (inactive) | 59.8 | -9.5% (inactive) | 109 | -0.57 (inactive) | -5.5e-05 (inactive) | 0.0106 (inactive) | -9.36% (inactive) | -15.6% (inactive) |
| COC(=O)c1cc(-c2c(C)nn(-c3ccccc3)c2C)n[nH]1 | 391 | 1.1% (inactive) | -8.1% (inactive) | 111 | 8.5% (inactive) | 95.5 | -0.447 (inactive) | 2.5e-05 (inactive) | 0.00494 (inactive) | -13.2% (inactive) | -66.7% (inactive) |
| Cc1c(NC(=O)CN2c3cccc4cccc(c34)S2(=O)=O)c(=O)n(-c2ccccc2)n1C | 721 | -7.1% (inactive) | 1.4% (inactive) | 103 | -119% (inactive) | 141 | -0.442 (inactive) | -2.5e-05 (inactive) | 0.00478 (inactive) | 8.89% (inactive) | 15.5% (inactive) |
| O=C1CC(Cc2ccccc2)C(=O)N1CCc1ccc2c(c1)OCO2 (centres undefined) | 480 | 3.5% (inactive) | -0.2% (inactive) | 110 | -145% (inactive) | 127 | -0.579 (inactive) | -1.8e-05 (inactive) | 0.00603 (inactive) | -0.603% (inactive) | 9.62% (inactive) |
| Cc1cc(=O)n(CC(C)C)c(O)c1C#N | 432 | 1.5% (inactive) | 9.1% (inactive) | 94.3 | -11.8% (inactive) | 109 | -0.581 (inactive) | -3.7e-05 (inactive) | 0.00407 (inactive) | 13% (inactive) | -7.21% (inactive) |
| CCN(C#N)c1nc(NC(C)C)nc(NC(C)C)n1 | 354 | 3.3% (inactive) | 14.7% (inactive) | 100 | -0.6% (inactive) | 82.6 | -0.316 (inactive) | -5.2e-05 (inactive) | 0.00491 (inactive) | 0.243% (inactive) | 9.55% (inactive) |
| COC(=O)c1cnn2c(C(F)(F)F)cc(-c3ccco3)nc12 | 246 | 0.2% (inactive) | 38.2% (inactive) | 75.8 | 42.4% (inactive) | 72.5 | -0.276 (inactive) | -8.1e-06 (inactive) | 0.00336 (inactive) | 8.92% (inactive) | 9.22% (inactive) |
| c1ccc(-n2nnnc2OCCOc2nnnn2-c2ccccc2)cc1 | 172 | -10.5% (inactive) | 11.5% (inactive) | 102 | -5.3% (inactive) | 83.1 | -0.562 (inactive) | -6.2e-05 (inactive) | 0.00376 (inactive) | 14.3% (inactive) | 23.8% (inactive) |
| O=C(Nc1ccccc1)c1cccnc1N1CCOCC1 | 590 | -11.1% (inactive) | -5.4% (inactive) | 110 | -36.4% (inactive) | 84.1 | -0.449 (inactive) | -0.000339 (inactive) | 0.00425 (inactive) | 4.9% (inactive) | 19.1% (inactive) |
| O=C(CCCC(=O)N(CC(=O)NC1CCCCC1)Cc1ccc2c(c1)OCO2)Nc1ccccn1 | 395 | 4.2% (inactive) | -3% (inactive) | 91 | -237% (inactive) | 110 | -0.479 (inactive) | 3.7e-05 (inactive) | 0.00636 (inactive) | 15.4% (inactive) | 25.3% (inactive) |
| O=c1c2c3c(sc2n2cnnc2n1CCc1ccccc1)CCCC3 | 660 | -1.4% (inactive) | 3.7% (inactive) | 99.9 | -171% (inactive) | 130 | -0.543 (inactive) | -2.6e-05 (inactive) | 0.00413 (inactive) | 2.46% (inactive) | 2.39% (inactive) |
| O=C(CS(=O)(=O)Cc1ccccc1)N1CCc2ccccc2C1 | 753 | -0.7% (inactive) | 13.8% (inactive) | 97.8 | -110% (inactive) | 124 | -0.529 (inactive) | -4.4e-05 (inactive) | 0.00542 (inactive) | -17.6% (inactive) | -31.5% (inactive) |
